# Test results published in PubChem BioAssay AID449757 (Broad Institute, 2010).
# Calls of active or inactive are those of the source.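 The calls were made as follows: active = compounds whose fitted caspase activation midpoint falls no more than tenfold above the top tested dose; inconclusive = flat fit with activity between 30 and 70 percent, or failed fit; inactive = the rest.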
# Tested on: MEF Flag-A1-IRES-BIM, caspase-Glo luminescence, 3 h
# Assay: Caspase-Glo signal, Flag-A1-IRES-BIM MEF cells – cell-based, alternate construct, luminescence, A1 (Bcl2A1) inhibitor project, dose response (AID 449757)
# Method in brief: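 System: Flag-A1-IRES-BIM-primed MEF cells; Doses: 100 nL compound added per well by pin transfer; Times: 3 h at 37 °C, then 1 h detection at room temperature; Measured by: luminescent caspase activity measurement with CaspaseGlo reagent.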
row,SMILES,AC50
1,CCN(C(=O)CCN1C(=O)c2ccccc2S1(=O)=O)c1ccccc1,> 35 µM (inactive)
2,O=S1(=O)CCOC[C@H](CC2CCCCC2)N1Cc1cccc(Cl)c1,> 35 µM (inactive)
3,O=C(c1ccc(COc2ccc3ccccc3c2)o1)N1N=C(C(F)F)CC1(O)C(F)F (stereo not drawn),> 35 µM (inactive)
4,CC(C)(C)c1ccc(C(=O)Nc2ccc(O)c3c(=O)cc(-c4cccc(Cl)c4)oc23)cc1,> 35 µM (inactive)
5,CCOc1ccc(-n2c(SCC(=O)Nc3ccc(Br)cc3)nc3n[nH]c(C)c3c2=N)cc1,31 µM
6,Cc1cc(=O)[nH]c(SCC(=O)Nc2ccc(Br)cc2)c1C#N,> 35 µM (inactive)
7,O=C(Cn1c(C(F)(F)F)nc2ccccc21)N=Nc1c(O)[nH]c2ccc(Br)cc12,29.8 µM
8,O=c1c(Cl)c(Cl)cnn1Cc1ccccc1Cl,> 35 µM (inactive)
9,Cc1cc(C)cc(NC(=O)/C(C#N)=C/c2cn(CC(=O)NCc3ccco3)c3ccccc23)c1,8.5 µM
10,COc1cc(/C=C2/C(=N)N3C=CSC3=NC2=O)ccc1OCCCOc1cc(C)ccc1C,16.2 µM
11,O=C(CN(c1ccc(Br)cc1)S(=O)(=O)c1ccc(Cl)c([N+](=O)[O-])c1)NCCc1ccccc1,> 35 µM (inactive)
12,COc1cc(/C=C(/C#N)c2nc3ccccc3[nH]2)ccc1OCC(=O)Nc1ccccc1C(C)C,16.1 µM
13,CC(C)c1cccc(-c2ccc3c(c2)S(=O)(=O)c2cccc(C(=O)NC4CCCC4)c2C3=O)c1,> 35 µM (inactive)
14,CC1CCc2c(sc3nc(C(C)(C)C)nc(N4CCN(C(=O)CCl)CC4)c23)C1 (stereo not drawn),10.2 µM
15,CN(c1ccccc1)c1ccc(/C=C/[N+](=O)[O-])cc1,10.2 µM
16,CC(=O)Nc1ccc(NC(=O)C(=O)NCC(c2ccco2)N2CCc3ccccc32)cc1 (stereo not drawn),28.9 µM
17,COc1ccc2c(-c3cc4ccc(OCc5ccc(F)cc5)cc4oc3=O)cc(=O)oc2c1,21.1 µM
18,CC(C)CCN(C(=O)Cc1ccc(Cl)c(Cl)c1)c1c(N)n(Cc2ccccc2)c(=O)[nH]c1=O,16.9 µM
19,NS(=O)(=O)c1ccc(N/N=C2/CCCCC2C2CCCCC2)c([N+](=O)[O-])c1 (stereo not drawn),32.3 µM
20,CCOCCCNC(=O)c1ccc2c(c1)N=C(CC)c1cc(Br)ccc1S2,> 35 µM (inactive)
21,COc1ccc(NC(=O)C(=O)N/N=C\c2ccc(CNC(=O)C(=O)Nc3ccc(C)c(C)c3)o2)c(OC)c1,26.1 µM
22,CC(C)(C)[C@H](N)C(=O)N[C@H]1CCC2C3CC=C4C[C@@H](O)CC[C@]4(C)C3CC[C@@]21C (stereo partly drawn),> 35 µM (inactive)

row,SMILES,AC50
1,C=C1/C=C(\C)[C@](C)(O)C[C@H](O)CC(=O)[C@H](O)[C@@H](O)[C@H](C)C[C@H](C)OC(=O)/C(C)=C/CC/C=C/[C@@H]2O[C@H]2C[C@H](C)C1,> 35 µM (inactive)
2,CCOC(=O)/C(=C\c1cccnc1)C(=O)c1cc(C(C)=O)c(Nc2ccccc2)s1,4.1 µM
3,Cc1ccc(C(=O)COC(=O)c2ccc3c(c2)C(=O)N(c2cccc4ncccc24)C3=O)cc1,36.1 µM
4,CC1=NNC(=O)/C1=C\c1cn(-c2ccccc2)nc1-c1cccs1,14.2 µM
5,CCOc1cc(/C=C\[N+](=O)[O-])ccc1OCC(=O)Nc1ccccc1C,6.53 µM
6,CCOC(=O)/C(=C\c1ccc([N+](=O)[O-])cc1)C(=O)c1cc(C(C)=O)c(Nc2ccccc2)s1,1.81 µM
7,Cc1cc(C)cc(Cn2ncc(Cl)c(Cl)c2=O)c1,> 35 µM (inactive)
8,Cc1ccc(C#N)c(SCC(=O)Nc2nccs2)n1,> 35 µM (inactive)
9,CC(=O)OC(C)(C)/C=C/C(=O)C(C)(O)C1[C@H](O)C[C@@]2(C)C3CC=C4C(CC[C@@H](O)C4(C)C)[C@]3(CO)C(=O)C[C@]12C (stereo partly drawn),> 35 µM (inactive)
10,COc1ccc(-c2cc3ccccc3oc2=O)cc1NC(=S)NC(=O)c1ccc2c(c1)OCCO2,6.36 µM
11,COc1ccc2c(c1)CCc1c(C(=O)Nc3cc(C)n(Cc4ccc(Cl)cc4)n3)noc1-2,21.9 µM
12,COc1ccc(NC(=O)CSc2nc3ccc(Nc4nc(N5CCOCC5)nc(N5CCOCC5)n4)cc3s2)cc1,> 35 µM (inactive)
13,O=C(N=Nc1c(O)[nH]c2ccc([N+](=O)[O-])cc12)c1cc(-c2ccccc2Cl)nc2ccccc12,> 35 µM (inactive)
14,CCC(Sc1nc2cc3c(cc2c(=O)n1Cc1ccco1)OCO3)C(=O)Nc1cccc(OC)c1 (stereo not drawn),> 35 µM (inactive)
15,O=C(Nc1ccc(Cl)cc1Cl)c1cccc(N2C(=O)C=CC2=O)c1,19.1 µM
16,COc1ccc(-c2ccc3c(c2)S(=O)(=O)c2cccc(C(=O)NC[C@@H]4CCCO4)c2C3=O)cc1OC,> 35 µM (inactive)
17,Cn1c(=NC(=O)CCl)sc2ccccc21,> 35 µM (inactive)
18,C=C1CCc2c([nH]c3ccc(OCC(C)C)cc23)C1=O,8.5 µM
19,Cc1ccc(S(=O)(=O)N(C)Cc2ccc(C(=O)N/N=C/c3ccc(OC(F)F)cc3)cc2)cc1,> 35 µM (inactive)
20,Cc1ccc(C2(c3ccc(C)cc3)CC2C(=O)Nc2ccc([N+](=O)[O-])cc2O)cc1 (stereo not drawn),> 35 µM (inactive)
21,O=[N+]([O-])/C=C/c1ccc2c(ccn2Cc2ccccc2)c1,13.4 µM
22,COc1cc(-c2cc(-c3ccccc3)nc(SCC(=O)Nc3nccs3)c2C#N)cc(OC)c1OC,> 35 µM (inactive)

row,SMILES,AC50
1,O=C(Nc1ccc2oc(-c3ccccc3F)nc2c1)c1ccccc1F,> 35 µM (inactive)
2,Nc1nc(F)nc2c1ncn2[C@@H]1O[C@H](CO)[C@@H](O)[C@H]1O,> 35 µM (inactive)
3,COc1ccc(C(=O)/C=C/C(=O)N(CC(=O)NC2CCCCC2)Cc2cccs2)c(O)c1,24.5 µM
4,COc1ccc(C2Nc3ccc4ccccc4c3-c3c2c(=O)oc2ccccc32)cc1 (stereo not drawn),14.9 µM
5,N#CC(C#N)=C1C=CC=CN1/C(=C\c1ccccc1Cl)C(=O)c1ccccc1,3.43 µM
6,COc1cc2cnc(-c3ccccc3)c(-c3cccc(C(F)(F)F)c3)c2cc1OC,> 35 µM (inactive)
7,COc1cc(NC(=O)c2ccc(C)cc2C)ccc1NC(=O)c1cc2ccccc2o1,32.3 µM
8,CC1=NNC(=O)/C1=C\c1cn(-c2ccccc2)nc1-c1ccccc1,10.4 µM
9,COC(=O)c1ccc2c(=O)n(Cc3ccc4c(c3)OCO4)c(=S)[nH]c2c1,> 35 µM (inactive)
10,O=C(/C=C/c1ccc(F)cc1)NC(=S)Nc1ccccc1C(=O)NC1CCCCC1,> 35 µM (inactive)
11,Oc1ccc(/C=N/N2CCN(C3c4ccccc4-c4ccccc43)CC2)cc1O,24 µM
12,Cc1ccc(Sc2c([N+](=O)[O-])c(=O)n(C)c3ccccc23)cc1,> 35 µM (inactive)
13,CC(=O)Nc1ncnc2c1c(-c1ccc(Cl)cc1)nn2C(C)(C)C,> 35 µM (inactive)
14,CCCc1ccc(OCc2ccc(C(=O)N/N=C/c3cccc([N+](=O)[O-])c3)o2)c(OC)c1,6.57 µM
15,Cc1ccc(C)c(NC(=S)NC(NC(=O)Cc2cccc3ccccc23)C(Cl)(Cl)Cl)c1 (stereo not drawn),13.2 µM
16,COC(=O)CSc1nc(N)c2c3c(sc2n1)C(c1ccccc1)SC(c1ccccc1)C3 (stereo not drawn),> 35 µM (inactive)
17,O=C(NCc1ccccc1Cl)c1cccc2c1C(=O)c1ccc(-c3ccc(OC(F)(F)F)cc3)cc1S2(=O)=O,> 35 µM (inactive)
18,O=C(NC1CCCC1)c1cccc2c1C(=O)c1ccc(/C=C/c3ccccc3)cc1S2(=O)=O,7.48 µM
19,COC(=O)c1ccc2c(c1)C(C)(C)C(/C=C/c1ccccc1O)=[N+]2C,11.3 µM
20,COc1ccc(C=C2C=C(C(C)(C)C)C(=O)C(C(C)(C)C)=C2)cc1OC,3.49 µM
21,COc1ccc(NC(=S)NC(NC(=O)/C=C/c2ccccc2)C(Cl)(Cl)Cl)cc1 (stereo not drawn),> 35 µM (inactive)
22,N#Cc1c(C(F)(F)F)cc(-c2ccccc2)nc1SCC(=O)Nc1sc2c(c1C#N)CCC2,> 35 µM (inactive)

row,SMILES,AC50
1,Cc1ccc2c(c1)c(C1=c3ccccc3=NC1=O)c(O)n2C,> 35 µM (inactive)
2,COC(=O)[C@@]1(C)CC[C@]2(C)CC[C@@]3(C)C(=CC(=O)C4[C@@]5(C)CC[C@H](O)C(C)(C)[C@@H]5CC[C@]43C)[C@H]2C1 (stereo partly drawn),> 35 µM (inactive)
3,CCOC(=O)/C=c1\s/c(=C\c2ccc(C(=O)OC)cc2)c(=O)n1CC(=O)Nc1ccccc1,> 35 µM (inactive)
4,COC(=O)Cc1csc(/N=C/c2c(O)n(-c3cccc(C(F)(F)F)c3)c(=O)c3ccccc23)n1,18.1 µM
5,Cc1cccc(Nc2nc(N)c([N+](=O)[O-])c(N3CCCC(C)C3)n2)c1 (stereo not drawn),> 35 µM (inactive)
6,COc1cc(/C=C/[N+](=O)[O-])ccc1OC(=O)c1cccnc1,9.63 µM
7,Cc1ccc(C)c(S(=O)(=O)NCC(=O)Nc2sc3c(c2C(N)=O)CCC(C)C3)c1 (stereo not drawn),> 35 µM (inactive)
8,Cc1ccc(NC(=O)CSc2nc3nc(C)c(Br)cc3[nH]2)cc1F,> 35 µM (inactive)
9,CCOC(=O)C1=C(c2ccccc2)O/C(=C(/C#N)C(F)(F)F)S1,> 35 µM (inactive)
10,Cc1ccc(N(Cc2cc(=O)[nH]c3ccccc23)C(=O)CCl)cc1,> 35 µM (inactive)
11,CCOc1ccc(NC(=S)NC(=O)/C=C/c2ccc(C)cc2)c([N+](=O)[O-])c1,21 µM
12,O=C(COc1ccc(/C=N/NC(=O)c2cc3ccccc3o2)cc1Br)Nc1ccccc1,25.3 µM
13,Cc1[nH]nc2nc(SCC(=O)NCCC3=CCCCC3)n(-c3ccc(Br)cc3)c(=N)c12,17.1 µM
14,CC(=O)[C@]1(O)Cc2c(O)c3c(c(O)c2[C@@H](O[C@H]2C[C@H](N)[C@H](O)[C@H](C)O2)C1)C(=O)c1ccccc1C3=O,> 35 µM (inactive)
15,CCOc1cc(/C=N/Nc2cc(C)nc(-n3nc(C)cc3C)n2)ccc1O,> 35 µM (inactive)
16,CC1CC(C)CN(C(=O)c2ccc(-c3ccc([N+](=O)[O-])cc3)o2)C1 (stereo not drawn),> 35 µM (inactive)
17,COc1ccccc1-c1cc(C(F)(F)F)nc(S(=O)(=O)CCCC(=O)N2CCOCC2)n1,8.31 µM
18,C=CC(=O)Nc1ccc(CN2C(=O)N(c3c(Cl)c(OC)cc(OC)c3Cl)Cc3cnc(NCCCCN(CC)CC)nc32)cc1,> 35 µM (inactive)
19,CCOc1cc(C(=O)CSc2nnc(CNc3ccc(Cl)cc3)o2)ccc1NC(=O)CC,15.3 µM
20,CCc1nn(-c2cc(Oc3cccc4ccccc34)nc(-c3ccccc3)n2)c(N)c1C#N,> 35 µM (inactive)
21,CC1(C)C[C@H](O)[C@]2(CO)[C@H](O)C[C@]3(C)C(=CCC4[C@@]5(C)CC[C@H](O)C(C)(C)C5CC[C@]43C)[C@@H]2C1 (stereo partly drawn),> 35 µM (inactive)
22,CCCCCCCC/C=C\CCCCCCCC(=O)NCCc1ccc(O)c(O)c1,11.6 µM
